Measured values as given in ChEMBL document CHEMBL1152328, “Alstiphyllanines A-D, indole alkaloids from Alstonia macrophylla” (J Nat Prod, 2009).
≈ marks a conversion by molar mass, not a printed value.

Key:
HeLa = test: Cytotoxicity against human HeLa cells; assay type: cell-based
Plasmodium falciparum = test: Antiplasmodial activity against Plasmodium falciparum 3D7 infected human erythrocytes by Giemsa staining; assay type: functional, organism-based
In short: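 Human malaria parasites were kept in culture, and the test samples were made up as DMSO stock solutions before assay.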

Aorta = test: Vasodilation activity in Wistar rat endothelium-intact thoracic aortic ring assessed as inhibition of phenylepinephrine-induced contraction at 30 uM; assay type: functional; set-up: scale not given: the % may be the effect or the level left

| IC50 (Plasmodium falciparum) | Structure (SMILES) | IC50 (HeLa) | Activity (Aorta) |
| --- | --- | --- | --- |
| 6.2 µg/mL | C/C=C1/C[N+]2(C)[C@@H]3C[C@@]45c6cc(OC)ccc6N(C)[C@]4(O3)[C@@H]2C[C@@H]1[C@@]5(COC(=O)c1cc(OC)c(OC)c(OC)c1)C(=O)OC (some centres not stated) [ALSTIPHYLLANINE C] | > 25 µg/mL | 40% |
| 0.34 µg/mL | C/C=C1/C[N+]2(C)[C@@H]3C[C@@]45c6cc(OC)ccc6N(C)[C@]4(O3)[C@@H]2C[C@@H]1[C@@]5(COC(=O)c1ccc(OC)c(OC)c1)C(=O)OC (some centres not stated) [ALSTIPHYLLANINE B] | > 25 µg/mL | 35% |
| 2.75 µg/mL (≈ 4.53 µM) | C/C=C1/CN2[C@@H]3C[C@@]45c6cc(OC)ccc6N(C)[C@]4(O3)[C@@H]2C[C@@H]1[C@@]5(COC(=O)c1cc(OC)c(OC)c(OC)c1)C(=O)OC [ALSTIPHYLLANINE D] | > 25 µg/mL | 42% |

| Structure (SMILES) | IC50 (Plasmodium falciparum) | IC50 (HeLa) | Activity (Aorta) |
| --- | --- | --- | --- |
| C/C=C1\C[N+]2([O-])[C@H]3C[C@@H]1[C@]1(C(=O)OC)[C@@H](OC(C)=O)[C@]4(C[C@@H]12)c1ccccc1N(C)[C@H]34 [ALSTIPHYLLANINE A] | 6.85 µg/mL (≈ 16.1 µM) | > 25 µg/mL | 70% |
